Published values of several laboratories.
Values after ≈ are worked out from the molar mass of the structure shown.

Cc1ccc(C(CS(=O)(=O)c2ccccc2)=NN=C2N=C(c3ccc(Br)cc3)CS2)cc1
viability (SK-MEL-23; cell growth or viability, MTT; 6.3 µM, 48 h): 63.7%

Cc1ncc([N+](=O)[O-])n1CCO
MIC (Eggerthella lenta; microbial growth, agar dilution; 48 h): 0.5 µg/mL (≈ 2.92 µM)

Cc1ccc(C(CS(=O)(=O)c2ccccc2)=NNC2=NC(=O)C(=NNc3ccccc3)S2)cc1
viability (SK-MEL-23; cell growth or viability, MTT; 0.4 µM, 48 h): 50.5%

CCCCOc1cccc(-c2cnc3c(n2)CCCC3)c1
IC50 (Haemonchus contortus; parasite motility; 72 h, larva): 17.7 µM

Cc1ccc(C(CS(=O)(=O)c2ccccc2)=NNc2nc(-c3ccc(OCCCCOc4ccc(-c5csc(NN=C(CS(=O)(=O)c6ccccc6)c6ccc(C)cc6)n5)cc4)cc3)cs2)cc1
viability (SK-MEL-23; cell growth or viability, MTT; 100 µM, 48 h): 37.2%

O=C(Nc1ccccc1-c1ccc(F)c(F)c1)c1nccnc1C(F)(F)F
EC50 (Penicillium digitatum; microbial growth): > 100 µg/mL

CCCCc1cccc(-c2cnc3c(n2)CCCC3)c1
IC50 (Haemonchus contortus; parasite motility; 24 h, larva): 32.4 µM

C[C@@H](Oc1cc(-c2cnn(C3CCNCC3)c2)cnc1N)c1c(Cl)ccc(F)c1Cl
inhibition (NCI-H2228; cell growth or viability, MTT; 5 µg/mL, 72 h): 85.2%

CCCCOc1ccc(-c2cnc3c(n2)CCCC3)cc1
IC50 (Haemonchus contortus; parasite motility; 48 h, larva): 6.9 µM

Cc1ccc(C(CS(=O)(=O)c2ccccc2)=NNc2nc(C)c(N=Nc3cccc(C)c3)s2)cc1
viability (SK-MEL-23; cell growth or viability, MTT; 25 µM, 48 h): 44%

O=c1[nH]c(NCc2ccc(Cl)c(Cl)c2)nc2ncn(CCCCCN3CCOCC3)c12
MIC (Eggerthella lenta; microbial growth, agar dilution; 48 h): > 32 µg/mL

Cc1cc(Nc2ncc(Cl)c(Nc3ccccc3S(=O)(=O)C(C)C)n2)c(OC(C)C)cc1C1CCNCC1
inhibition (NCI-H2228; cell growth or viability, MTT; 0.2 µg/mL, 72 h): 70.9%
